The values below come from ChEMBL document CHEMBL3763047, “Flavonoid derivatives as selective ABCC1 modulators: Synthesis and functional characterization” (Eur J Med Chem, 2016).

The target in data set [1] is ATP-dependent translocase ABCB1 (Homo sapiens, UniProt P08183). The data set can be described thus: Inhibition of ABCB1 in human KBV1 cells assessed as inhibition of calcein-AM efflux. In kind it is cell-based.
For data set [2], the target named is ABCB1 (P-glycoprotein) (Homo sapiens, UniProt P08183). The data set can be described thus: Inhibition of ABCB1 in human KBV1 cells assessed as inhibition of calcein-AM efflux at 1 uM relative to tariquidar. In kind it is cell-based. The following applies: probe calcein-AM, read-out: Imax.
Chain of ABCB1 (P-glycoprotein) (P08183 whole entry): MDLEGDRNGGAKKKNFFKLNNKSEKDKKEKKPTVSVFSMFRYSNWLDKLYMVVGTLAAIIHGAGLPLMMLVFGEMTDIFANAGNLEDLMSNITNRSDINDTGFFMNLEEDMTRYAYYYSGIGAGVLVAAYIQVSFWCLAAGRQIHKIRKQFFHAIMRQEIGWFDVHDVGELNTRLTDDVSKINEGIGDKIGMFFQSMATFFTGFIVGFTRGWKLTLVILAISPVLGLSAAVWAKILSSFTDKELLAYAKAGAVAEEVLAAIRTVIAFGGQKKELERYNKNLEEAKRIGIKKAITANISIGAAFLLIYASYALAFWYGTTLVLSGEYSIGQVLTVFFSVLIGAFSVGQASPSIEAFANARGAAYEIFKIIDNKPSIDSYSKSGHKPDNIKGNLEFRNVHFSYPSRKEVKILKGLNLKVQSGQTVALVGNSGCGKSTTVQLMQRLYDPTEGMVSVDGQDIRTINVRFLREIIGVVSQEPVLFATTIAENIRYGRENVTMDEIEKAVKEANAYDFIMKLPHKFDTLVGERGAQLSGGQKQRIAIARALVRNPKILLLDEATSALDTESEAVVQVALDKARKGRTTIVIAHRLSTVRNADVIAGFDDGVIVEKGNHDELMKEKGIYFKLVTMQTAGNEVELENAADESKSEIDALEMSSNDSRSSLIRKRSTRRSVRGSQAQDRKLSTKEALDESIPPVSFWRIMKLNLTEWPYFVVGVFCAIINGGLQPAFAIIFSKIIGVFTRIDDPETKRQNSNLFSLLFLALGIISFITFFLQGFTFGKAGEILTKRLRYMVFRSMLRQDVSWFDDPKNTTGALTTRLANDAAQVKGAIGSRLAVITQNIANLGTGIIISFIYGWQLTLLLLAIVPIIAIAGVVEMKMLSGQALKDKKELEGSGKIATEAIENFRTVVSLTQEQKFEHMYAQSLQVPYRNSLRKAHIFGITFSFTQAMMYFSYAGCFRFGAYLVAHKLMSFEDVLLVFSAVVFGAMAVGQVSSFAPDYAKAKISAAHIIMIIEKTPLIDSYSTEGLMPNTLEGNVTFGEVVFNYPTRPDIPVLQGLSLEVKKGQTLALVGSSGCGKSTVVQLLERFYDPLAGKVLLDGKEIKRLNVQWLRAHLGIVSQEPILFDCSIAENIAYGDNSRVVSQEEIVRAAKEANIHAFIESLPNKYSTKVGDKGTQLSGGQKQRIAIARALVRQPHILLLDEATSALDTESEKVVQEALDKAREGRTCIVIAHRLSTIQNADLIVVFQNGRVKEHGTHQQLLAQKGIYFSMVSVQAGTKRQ
A short description of data set [3]: Cytotoxicity against human ABCC1 transfected MDCK2 cells assessed as reduction in cell proliferation at 10 uM by crystal violet staining based assay. In kind it is ADME, Canis lupus familiaris. The following applies: dog, mdck-ii. The gist of the method: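 MDCKII-MRP1 cells transfected with human ABCC1, kept in DMEM with 10% FCS at 37 °C and 5% CO₂. Kinetic crystal violet chemosensitivity assay with the modulator alone; proliferation followed over time.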

For data set [4], the target named is T1, Multidrug resistance-associated protein 1 (Homo sapiens, UniProt P33527). The data set is described as follows: Inhibition of human ABCC1 transfected in MDCK2 cells assessed as potentiation of doxorubicin-induced cytotoxicity at 1 and 5 uM by crystal violet staining based assay. In kind it is cell-based. The following applies: mdck-ii.
T1 sequence (P33527 whole entry): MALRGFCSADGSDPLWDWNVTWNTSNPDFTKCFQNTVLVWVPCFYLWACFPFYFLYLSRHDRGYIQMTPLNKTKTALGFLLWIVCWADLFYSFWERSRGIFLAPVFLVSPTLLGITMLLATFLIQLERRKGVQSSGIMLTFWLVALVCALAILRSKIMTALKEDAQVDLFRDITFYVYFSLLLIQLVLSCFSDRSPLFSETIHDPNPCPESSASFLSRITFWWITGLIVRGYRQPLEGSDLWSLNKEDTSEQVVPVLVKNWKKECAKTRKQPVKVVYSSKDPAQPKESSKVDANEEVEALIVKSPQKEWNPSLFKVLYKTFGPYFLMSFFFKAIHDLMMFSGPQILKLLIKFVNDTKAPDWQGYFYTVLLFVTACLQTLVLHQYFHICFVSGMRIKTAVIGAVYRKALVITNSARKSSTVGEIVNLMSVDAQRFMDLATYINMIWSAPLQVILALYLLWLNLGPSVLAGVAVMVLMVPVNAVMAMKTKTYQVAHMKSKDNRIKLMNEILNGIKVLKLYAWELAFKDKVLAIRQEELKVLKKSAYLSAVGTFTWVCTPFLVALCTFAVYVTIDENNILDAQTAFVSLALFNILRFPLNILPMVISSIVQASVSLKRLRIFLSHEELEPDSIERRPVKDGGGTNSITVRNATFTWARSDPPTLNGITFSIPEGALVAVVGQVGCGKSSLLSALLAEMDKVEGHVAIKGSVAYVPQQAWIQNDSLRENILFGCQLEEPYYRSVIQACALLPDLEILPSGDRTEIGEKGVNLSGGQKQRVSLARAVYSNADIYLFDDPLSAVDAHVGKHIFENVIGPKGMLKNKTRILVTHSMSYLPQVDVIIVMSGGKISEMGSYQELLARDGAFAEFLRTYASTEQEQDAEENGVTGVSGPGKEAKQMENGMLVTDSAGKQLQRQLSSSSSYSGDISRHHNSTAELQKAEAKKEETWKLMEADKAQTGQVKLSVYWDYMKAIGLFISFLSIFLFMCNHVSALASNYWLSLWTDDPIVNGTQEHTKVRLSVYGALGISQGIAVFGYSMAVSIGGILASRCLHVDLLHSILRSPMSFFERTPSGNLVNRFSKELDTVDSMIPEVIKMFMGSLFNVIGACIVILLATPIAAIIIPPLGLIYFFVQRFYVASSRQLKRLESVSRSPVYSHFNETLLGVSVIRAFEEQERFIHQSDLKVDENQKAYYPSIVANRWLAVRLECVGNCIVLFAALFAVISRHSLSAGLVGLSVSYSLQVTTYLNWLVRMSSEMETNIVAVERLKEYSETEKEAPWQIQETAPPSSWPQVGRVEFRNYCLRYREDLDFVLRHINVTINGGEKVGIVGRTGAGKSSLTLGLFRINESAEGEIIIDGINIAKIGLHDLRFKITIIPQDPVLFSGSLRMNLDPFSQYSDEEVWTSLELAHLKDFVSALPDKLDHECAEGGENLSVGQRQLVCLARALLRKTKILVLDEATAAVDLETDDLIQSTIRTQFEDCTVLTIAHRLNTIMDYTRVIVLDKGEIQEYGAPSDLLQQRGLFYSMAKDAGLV
The target in data set [5] is T1, Multidrug resistance-associated protein 1. The data set is described as follows: Inhibition of human ABCC1 transfected in MDCK2 cells assessed as potentiation of etoposide-induced cytotoxicity at 1 and 5 uM by crystal violet staining based assay. In kind it is cell-based. The settings on record: mdck-ii.
Data set [6] concerns the target T2, Broad substrate specificity ATP-binding cassette transporter ABCG2 (Homo sapiens, UniProt Q9UNQ0).
T2 sequence (Q9UNQ0 whole entry): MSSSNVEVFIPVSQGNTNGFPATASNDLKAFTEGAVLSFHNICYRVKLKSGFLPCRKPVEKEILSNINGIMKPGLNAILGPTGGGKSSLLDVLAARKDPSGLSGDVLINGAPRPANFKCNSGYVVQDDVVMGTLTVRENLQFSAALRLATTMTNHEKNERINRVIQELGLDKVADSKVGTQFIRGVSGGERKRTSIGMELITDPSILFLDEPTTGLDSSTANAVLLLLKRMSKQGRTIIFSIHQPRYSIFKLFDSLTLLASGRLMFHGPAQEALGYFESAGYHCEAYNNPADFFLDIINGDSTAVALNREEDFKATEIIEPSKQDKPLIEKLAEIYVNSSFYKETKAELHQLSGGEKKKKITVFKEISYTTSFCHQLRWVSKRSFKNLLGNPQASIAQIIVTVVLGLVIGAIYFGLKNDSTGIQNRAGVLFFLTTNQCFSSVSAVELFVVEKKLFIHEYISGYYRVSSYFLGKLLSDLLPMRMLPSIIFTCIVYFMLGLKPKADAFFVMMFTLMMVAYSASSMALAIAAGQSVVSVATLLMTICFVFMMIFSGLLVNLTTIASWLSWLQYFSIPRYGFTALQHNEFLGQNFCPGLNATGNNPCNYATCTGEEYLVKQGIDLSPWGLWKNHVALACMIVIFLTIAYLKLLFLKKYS
The data set can be described thus: Inhibition of ABCG2 in human MCF7/Topo cells by Hoechst 33342 assay. In kind it is cell-based.

For data set [7], the target named is T2, Broad substrate specificity ATP-binding cassette transporter ABCG2. The data set is described as follows: Inhibition of human ABCG2 expressed in HEK293 cells by mitoxantrone flow cytometric analysis. In kind it is cell-based.
Data set [8] deals with T3, ABCG2 (BCRP) (Homo sapiens, UniProt Q9UNQ0).
T3 sequence (Q9UNQ0 whole entry): T2 sequence (Q9UNQ0 whole entry)
The data set can be described thus: Inhibition of ABCG2 in human MCF7/Topo cells at 10 uM by Hoechst 33342 assay relative to fumitremorgin C. In kind it is cell-based. The settings on record: probe Hoechst 33342, read-out: Imax. The gist of the method: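 Hoechst 33342 microplate assay in ABCG2-overexpressing MCF-7/Topo cells, kept in EMEM with 10% FCS and 550 nM topotecan. Imax relative to 10 µM fumitremorgin C (100%). IC50 from four-parameter logistic fit. Mean ± SEM, 2–4 experiments.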

A short description of data set [9]: Chemical stability in DMEM culture medium supplemented with 10% FCS at 37 degC after 48 hrs by RP-HPLC analysis. In kind it is physicochemical. The following applies: cattle. Put shortly:
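Compounds held in DMEM with 10% FCS at 37 °C for up to 48 h, then analysed for degradation.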

Data set [10] deals with Plasma. The data set is described as follows: Metabolic stability in NMRI mouse plasma assessed as compound degradation at 140 uM after 1 min to 24 hrs by RP-HPLC analysis.
Data set [11] has as its target MRP1 (ABCC1) (Homo sapiens, UniProt P33527). The data set is described as follows: Inhibition of human MRP1 expressed in MDCK2 cells assessed as inhibition of calcein-AM efflux at 30 uM relative to reversan. In kind it is cell-based, MDCK-II. The following applies: MDCK2 cells expressing human MRP1, probe calcein-AM, read-out: Imax. Put shortly: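 MDCKII-MRP1 cells seeded at 20,000–25,000/well and washed next day with HEPES loading buffer, pH 7.4. Loaded 60 min at 37 °C with 0.5 µM calcein-AM in buffer with BSA and pluronic F127, plus compound (10 nM–100 µM). Cells were PFA-fixed, fluorescence read at 485/535 nm, DMSO control subtracted. […] Mean ± SEM, 2–4 experiments in triplicate.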

The test system of data set [12] is HaCaT. The data set can be described thus: Cytotoxicity against human HaCaT cells at 1 to 10 uM after 140 hrs by kinetic crystal violet staining based assay. In kind it is cell-based. Put shortly:
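Spontaneously immortalized human HaCaT keratinocytes in RPMI-1640 with pyruvate, HEPES and added glucose, pre-treated with EDTA before trypsinization. Cytotoxicity followed in a kinetic assay.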

Data set [13] concerns the target T1, Multidrug resistance-associated protein 1. The data set is described as follows: Inhibition of human ABCC1 transfected in MDCK2 cells assessed as potentiation of etoposide-induced cytotoxicity at 1 uM by crystal violet staining based assay. The following applies: mdck-ii. In kind it is cell-based.

Chain of ATP-dependent translocase ABCB1 (P08183 whole entry): as the sequence (P08183 whole entry) above
Chain of MRP1 (ABCC1) (P33527 whole entry): as the sequence (P33527 whole entry) above

Usually IC50 stands for the midpoint of a concentration-inhibition curve. On to `O=C(NCCCN1CCOCC1)c1cnn2c(-c3ccccc3)cc(-c3ccccc3)nc12`, for which the half-inhibitory concentration (IC50) in data set [1] (read-out: IC50) was 6.8 µM. Besides, the inhibition at 1 µM in data set [2] is 143%. Further, the Activity result in [3] is reported as “Non-toxic”. Besides, the “inhibition (INH)” value in [4] and in [5] was “Active” throughout.

The term % inhibition denotes the change of the read-out against control, counted positive when it falls. A higher % inhibition goes with strong suppression. `O=C(c1cc(=O)c2c(OCc3ccccc3)cccc2o1)N1CCN(Cc2ccccc2)CC1`: the figures for the IC50 in [1] (read-out: IC50) and in [6] (read-out: IC50) were 15.8 µM and 16.3 µM, respectively. Also, in data set [2], the inhibition at 1 µM was 34.3%. For the same molecule, in data set [7], the % inhibition amounted to 9.8%. Also, in [8], the Emax at 10 µM was 84.1%.

As for `COc1cc(OC)c2c(=O)cc(N3CCN(Cc4ccc5nonc5c4)CC3)oc2c1`, the IC50 entry in [1] (kbv1) and in data set [6] (mcf7/topo) was “Not Active” each time. For the same molecule, the Activity entry in data set [3] and in data set [12] was “Non-toxic” in each case. The Stability entry in data set [9] and in [10] was “Stable” throughout. In addition, the “inhibition (INH)” value in data set [4] and in data set [13] was “Active” throughout. Further, in data set [11], the inhibition at 30 µM is 120%.
